Drawing on ChEMBL document CHEMBL3351425, “Lactones from Ficus auriculata and their effects on the proliferation function of primary mouse osteoblasts in vitro” (2014), this text covers Activity for 8 compounds.

Assay type in all cases: functional, Osteoblast
The nature of assay [1]: Induction of cell proliferation in osteoblasts (unknown origin) at 10 uM after 48 hrs by MTT assay relative to untreated control. In outline: (§1)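 Primary mouse osteoblasts were seeded at 2 × 10^3 cells/well and cultured 24 h, then exposed to compound for 48 h. MTT (5.0 mg/ml) was added for a further 4 h at 37 °C, and formazan was dissolved in DMSO. OD was read at 570 nm. Viability = (OD sample − blank)/(OD untreated control − blank) × 100. The blank was cell-free medium.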
(Formazan colour is commonly taken as a measure of viable cells.)

Assay [2] can be described thus: Induction of cell proliferation in osteoblasts (unknown origin) at 100 uM after 48 hrs by MTT assay relative to untreated control. In outline: as §1
The nature of assay [3]: Induction of cell proliferation in osteoblasts (unknown origin) at 1 uM after 48 hrs by MTT assay relative to untreated control. In a few lines:
as §1

For `COc1cc(O)cc2c1C(=O)O[C@H](C)CCCCCCC2`, the Activity in assay [1] worked out at 14.19%; in assay [2], 51.55%; in assay [3] it was 3.45%.
For the compound `C[C@@H]1CCCCCCCc2cc(O)cc(O)c2C(=O)O1`, the values for the Activity in assay [1], in assay [2] and in assay [3] were -4.54%, 19.48% and 1.67%, respectively.
Take `COc1cc(O)cc2c1C(=O)O[C@H](C)CCC(=O)CCCC2`: the Activity was -4.29% in assay [1], 3.28% in assay [2] and 2.87% in assay [3].
With `COC1=CC(=O)C=C2CCCCC(=O)CC[C@@H](C)OC(=O)[C@@]21O`, the Activity in assay [1] amounted to 10.92%; in assay [2], 19.62%; in assay [3] it was 12.54%.
As to `COC1=CC(=O)C=C2CCCC(=O)CCC[C@@H](C)OC(=O)[C@@]21O`, the Activity was 8.94% in assay [1], 2.61% in assay [2] and 10% in assay [3].
As to `COC1=CC(=O)C=C2CCCCCCC[C@@H](C)OC(=O)[C@@]21O`, the Activity in assay [1] was -43.92%; in assay [2], -68.32%; in assay [3] it was -7.91%.
`COc1cc(O)cc2c1C(=O)O[C@H](C)CC[C@@H](O)CCCC2`: the Activity in assay [1] is reported as -6.67%; in assay [2], 2.1%; in assay [3] it was 3.97%.
On to `[F-].[Na+]` [SODIUM FLUORIDE], for which the values for the Activity in assay [1], in assay [2] and in assay [3] were 18.76%, 22.54% and 12.15%, respectively.
